Test results taken from ChEMBL document CHEMBL3091364, “Benzyloxybenzylammonium chlorides: Simple amine salts that display anticonvulsant activity” (Bioorg Med Chem, 2013).
Activity calls are given as the source filed them. The calls are words filed in the database; no cut-off is given here.

Assays:
Mus musculus [1] = assay: Anticonvulsant activity in ip dosed albino CF-1 mouse assessed as protection against subcutaneous metrazol-induced seizure measured at 0.25 hrs; type: functional; details: albino CF-1, 0.25 h
Summary of the method: (§1)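 Screened under the NINDS ASP in male albino Carworth Farms No. 1 mice (ip) or male albino Sprague-Dawley rats (ip or po), using MES, 6 Hz (32 mA) and subcutaneous pentylenetetrazol seizure tests. Initial qualitative tests used preset doses (e.g., 30, 50, 100 mg/kg). ED50 values with 95% confidence intervals came from dose–response data collected at the time of peak effect.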

[2] = Toxicity in ip dosed albino CF-1 mouse assessed as neurological impairment measured at 0.25 hrs by rotorod test; type: organism-based; details: in vivo
Summary of the method: (§2)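 Male albino Carworth Farms No. 1 mice dosed intraperitoneally under the NINDS Anticonvulsant Screening Program; neurological impairment scored by rotorod test. Qualitative screens used preset doses (e.g., 30, 100 mg/kg); where activity was sufficient, dose–response curves were run at time of peak effect to give TD50 in mg/kg with 95% confidence intervals.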

Mus musculus [3] = assay: Anticonvulsant activity in ip dosed albino CF-1 mouse assessed as protection against 6 Hz psychomotor seizure measured at 2 hrs; type: functional; details: albino CF-1, ip; summary of the method: as §1
[4] = target: T1, 5-hydroxytryptamine receptor 3A (Homo sapiens) (UniProt P46098); assay: Inhibition of 5-HT3 receptor (unknown origin) at 10 uM relative to control
T1 sequence (whole entry): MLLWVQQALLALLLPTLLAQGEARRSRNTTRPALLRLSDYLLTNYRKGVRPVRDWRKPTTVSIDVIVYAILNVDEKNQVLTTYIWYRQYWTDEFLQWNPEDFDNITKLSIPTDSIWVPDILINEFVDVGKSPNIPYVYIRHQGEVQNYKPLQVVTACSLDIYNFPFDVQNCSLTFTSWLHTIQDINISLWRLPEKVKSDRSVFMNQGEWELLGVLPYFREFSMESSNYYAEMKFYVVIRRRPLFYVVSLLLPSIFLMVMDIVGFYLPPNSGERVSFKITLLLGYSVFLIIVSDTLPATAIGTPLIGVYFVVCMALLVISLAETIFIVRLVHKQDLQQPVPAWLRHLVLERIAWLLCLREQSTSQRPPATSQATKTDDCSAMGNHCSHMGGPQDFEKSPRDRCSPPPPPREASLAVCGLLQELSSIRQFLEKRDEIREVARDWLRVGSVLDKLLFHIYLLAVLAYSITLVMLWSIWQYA

[5] = target: T2, Alpha-1D adrenergic receptor (Homo sapiens) (UniProt P25100); assay: Inhibition of adrenergic alpha-1D receptor (unknown origin) at 10 uM relative to control
T2 sequence (whole entry): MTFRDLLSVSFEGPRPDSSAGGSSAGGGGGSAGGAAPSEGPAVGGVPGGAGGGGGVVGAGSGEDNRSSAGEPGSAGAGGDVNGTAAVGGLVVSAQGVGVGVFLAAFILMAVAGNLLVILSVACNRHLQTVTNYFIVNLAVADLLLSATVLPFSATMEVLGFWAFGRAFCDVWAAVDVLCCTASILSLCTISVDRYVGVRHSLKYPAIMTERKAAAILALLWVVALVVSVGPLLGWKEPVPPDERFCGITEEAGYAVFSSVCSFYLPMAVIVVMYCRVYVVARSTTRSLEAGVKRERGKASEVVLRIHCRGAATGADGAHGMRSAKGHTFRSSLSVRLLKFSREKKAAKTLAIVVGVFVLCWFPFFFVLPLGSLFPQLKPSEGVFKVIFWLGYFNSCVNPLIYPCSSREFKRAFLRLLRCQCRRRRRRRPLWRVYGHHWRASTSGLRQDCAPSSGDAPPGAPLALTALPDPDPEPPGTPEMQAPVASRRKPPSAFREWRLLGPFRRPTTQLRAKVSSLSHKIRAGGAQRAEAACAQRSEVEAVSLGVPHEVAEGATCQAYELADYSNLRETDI

Mus musculus [6] = assay: Anticonvulsant activity in ip dosed albino CF-1 mouse assessed as protection against maximal electroshock-induced seizures measured at 0.25 hrs; type: functional; details: albino CF-1, ip; summary of the method: as §1
Mus musculus [7] = assay: Anticonvulsant activity in ip dosed albino CF-1 mouse assessed as protection against maximal electroshock-induced seizures measured at 0.25 to 0.5 hrs; type: functional; details: albino CF-1, ip; summary of the method: as §1
Mus musculus [8] = assay: Anticonvulsant activity in ip dosed albino CF-1 mouse assessed as protection against maximal electroshock-induced seizures measured at 0.5 hrs; type: functional; details: albino CF-1, ip; summary of the method: as §1
Mus musculus [9] = assay: Anticonvulsant activity in ip dosed albino CF-1 mouse assessed as protection against subcutaneous metrazol-induced seizure measured at 0.5 hrs; type: functional; details: albino CF-1, 0.5 h; summary of the method: as §1
Rattus norvegicus [10] = assay: Anticonvulsant activity in po dosed albino Sprague-Dawley rat assessed as protection against maximal electroshock-induced seizures measured at 1 hr; type: functional; summary of the method: as §1
[11] = Toxicity in ip dosed albino Sprague-Dawley rat assessed as behavioral changes measured at 0.5 hrs; type: organism-based; details: in vivo
Summary of the method: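 Male albino Sprague-Dawley rats given compound intraperitoneally or orally (NINDS ASP); neurological impairment judged from behavioral toxicity effects. Preset screening doses (e.g., 30 mg/kg); for adequately active compounds, TD50 (mg/kg, 95% confidence intervals) derived from dose–effect data at time of peak effect.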

Rattus norvegicus [12] = organism: Rattus norvegicus; assay: Induction of Na+ channel slow inactivation in rat embryonic cortical neurons at 10 uM by whole-cell voltage clamp assay
[13] = target: T3, Alpha-1A adrenergic receptor (Homo sapiens) (UniProt P35348); assay: Inhibition of adrenergic alpha-1A receptor (unknown origin) at 10 uM relative to control
T3 sequence (whole entry): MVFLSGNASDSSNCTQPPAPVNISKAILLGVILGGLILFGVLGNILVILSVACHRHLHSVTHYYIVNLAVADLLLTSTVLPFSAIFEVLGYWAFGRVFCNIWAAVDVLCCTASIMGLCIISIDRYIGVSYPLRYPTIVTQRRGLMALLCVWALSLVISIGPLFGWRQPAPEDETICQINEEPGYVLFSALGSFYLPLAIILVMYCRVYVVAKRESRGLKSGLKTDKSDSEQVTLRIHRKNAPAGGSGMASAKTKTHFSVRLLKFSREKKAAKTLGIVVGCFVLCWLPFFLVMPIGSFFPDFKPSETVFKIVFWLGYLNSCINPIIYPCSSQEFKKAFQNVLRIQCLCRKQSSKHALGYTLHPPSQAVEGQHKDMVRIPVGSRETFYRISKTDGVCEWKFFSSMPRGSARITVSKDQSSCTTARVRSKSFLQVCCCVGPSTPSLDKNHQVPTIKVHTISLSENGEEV

[14] = target: 5-hydroxytryptamine receptor 1E (Homo sapiens) (UniProt P28566); assay: Inhibition of 5-HT1E receptor (unknown origin) at 10 uM relative to control
[15] = target: 5-hydroxytryptamine receptor 1B (Homo sapiens) (UniProt P28222); assay: Inhibition of 5-HT1B receptor (unknown origin) at 10 uM relative to control
Mus musculus [16] = assay: Anticonvulsant activity in ip dosed albino CF-1 mouse assessed as protection against 6 Hz psychomotor seizure measured at 0.5 hrs; type: functional; details: albino CF-1, ip; summary of the method: as §1
Mus musculus [17] = assay: Anticonvulsant activity in ip dosed albino CF-1 mouse assessed as protection against maximal electroshock-induced seizures measured at 0.5 to 2 hrs; type: functional; details: albino CF-1, ip; summary of the method: as §1
[18] = Toxicity in ip dosed albino CF-1 mouse assessed as neurological impairment measured at 0.5 to 2 hrs by rotorod test; type: organism-based; details: in vivo; summary of the method: as §2

Sequence of 5-hydroxytryptamine receptor 1B (Homo sapiens) (P28222 whole entry): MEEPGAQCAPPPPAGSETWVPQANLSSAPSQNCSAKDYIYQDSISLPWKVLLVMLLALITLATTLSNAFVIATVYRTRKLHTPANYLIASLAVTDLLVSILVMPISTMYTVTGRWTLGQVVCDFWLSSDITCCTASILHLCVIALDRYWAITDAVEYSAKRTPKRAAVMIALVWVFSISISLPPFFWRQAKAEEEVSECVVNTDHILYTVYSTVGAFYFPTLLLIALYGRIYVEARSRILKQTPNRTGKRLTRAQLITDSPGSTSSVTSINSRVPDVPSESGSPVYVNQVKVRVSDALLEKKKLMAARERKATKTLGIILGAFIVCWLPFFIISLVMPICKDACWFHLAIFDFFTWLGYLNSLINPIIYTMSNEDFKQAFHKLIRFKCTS
Sequence of 5-hydroxytryptamine receptor 1E (Homo sapiens) (P28566 whole entry): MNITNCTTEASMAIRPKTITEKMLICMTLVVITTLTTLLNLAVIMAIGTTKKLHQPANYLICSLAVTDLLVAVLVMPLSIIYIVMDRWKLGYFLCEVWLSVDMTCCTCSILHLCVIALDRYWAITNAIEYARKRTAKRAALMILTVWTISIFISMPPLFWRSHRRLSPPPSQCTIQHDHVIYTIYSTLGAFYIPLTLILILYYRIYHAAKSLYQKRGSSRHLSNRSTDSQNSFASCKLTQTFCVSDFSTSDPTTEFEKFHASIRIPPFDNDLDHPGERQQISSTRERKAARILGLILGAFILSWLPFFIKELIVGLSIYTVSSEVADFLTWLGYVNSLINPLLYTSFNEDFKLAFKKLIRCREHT

Molecule `Cl.NCc1ccc(OCc2cccc(Cl)c2)cc1` has an ED50 (Mus musculus [1]) greater than 180 mg/kg, a TD50 at 0.25 h [2] of 160 mg/kg and an ED50 (Mus musculus [3]) of 78 mg/kg. For the same molecule, the inhibition [4] was 13.7%, the inhibition [5] was -1.9% and the ED50 (Mus musculus [6]) was 54 mg/kg.

For `Cl.NCc1ccc(OCc2cccc(F)c2)cc1`, the ED50 (Mus musculus [7]) was less than 100 mg/kg and the inhibition [5] was -9.1%.

Work on `Cl.NCc1ccc(OCc2cccc(OC(F)(F)F)c2)cc1` yielded an ED50 (Mus musculus [8]) of 28 mg/kg, a TD50 at 0.25 h [2] of 92 mg/kg and an ED50 (Mus musculus [9]) greater than 170 mg/kg.

With `Cl.NCc1ccc(OCc2ccccc2OC(F)(F)F)cc1` the ED50 (Mus musculus [1]) was greater than 80 mg/kg, the TD50 at 0.25 h [2] was 64 mg/kg and the inhibition [4] was 10.4%. The ED50 (Rattus norvegicus [10]) was 30 mg/kg, the TD50 at 0.5 h [11] was 81 mg/kg and the Activity (Rattus norvegicus [12]) was “Active”. The inhibition [5] was 6.5%, the inhibition [13] was -9.7% and the inhibition [14] was -5.2%. The ED50 (Mus musculus [6]) was 20 mg/kg and the inhibition [15] was -8.8%.

Molecule `Cl.NCc1ccc(OCc2ccc(OC(F)(F)F)cc2)cc1` has an ED50 (Mus musculus [8]) of less than 100 mg/kg, an ED50 (Mus musculus [3]) of 30 mg/kg and an inhibition [14] of -6.9%.

`Cl.NCc1ccc(OCc2ccccc2)cc1` showed an ED50 (Mus musculus [16]) of 30 mg/kg, an ED50 (Mus musculus [17]) greater than 100 mg/kg and a TD50 [18] of 100 mg/kg. The inhibition [13] was 12.8%.

With `Cl.NCc1ccc(OCc2ccccc2F)cc1` the ED50 (Mus musculus [8]) was 30 mg/kg, the ED50 (Mus musculus [16]) was 30 mg/kg and the TD50 [18] was 100 mg/kg. It also gave an inhibition [14] of -6.6% and an inhibition [15] of -7.7%.

With `Cl.NCc1ccc(OCc2ccc(Cl)cc2)cc1` the ED50 (Mus musculus [3]) was less than 100 mg/kg, the inhibition [4] was 23.1% and the inhibition [5] was -6.6%. It also gave an inhibition [13] of -9.4%, an inhibition [14] of 2.7% and an ED50 (Mus musculus [6]) of less than 100 mg/kg. The inhibition [15] was -6.7%.

Work on `Cl.NCc1ccc(OCc2ccc(F)cc2)cc1` yielded an inhibition [4] of -4.2%, an inhibition [5] of 0.2% and an inhibition [13] of -7.5%. For the same molecule, the ED50 (Mus musculus [6]) was less than 100 mg/kg and the inhibition [15] was -2.5%.
